What all share (type): functional
In test [1] the test system is Aphis craccivora. The experiment in a line: Insecticidal activity against Aphis craccivora (cowpea aphid) assessed as mortality at 500 mg/L after 24 hr by leaf-dip method. The method in brief: (§1)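 Test solutions were made by dissolving compounds in N,N-dimethylformamide and diluting with water containing Triton X-100 (0.1 mg/L), giving a series of 500.0, 250.0 and 125.0 mg/L plus other concentrations for the cowpea aphid (Aphis craccivora) bioassay.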

Test [2] deals with Aphis craccivora. The experiment in a line: Insecticidal activity against Aphis craccivora (cowpea aphid) assessed as mortality at 125 mg/L after 24 hr by leaf-dip method. The essentials:
as §1

For test [3], the system named is Aphis craccivora. The experiment in a line: Insecticidal activity against Aphis craccivora (cowpea aphid) assessed as mortality after 24 hr by leaf-dip method. The method in brief:
as §1

In test [4] the test system is Aphis craccivora. The experiment in a line: Insecticidal activity against Aphis craccivora (cowpea aphid) assessed as mortality at 250 mg/L after 24 hr by leaf-dip method. The method in brief:
as §1

Take `O=[N+]([O-])C(/N=N/c1cccc(F)c1F)=C1\NCCN1Cc1ccc(Cl)nc1`: the mortality at 500 µg/mL in test [1] was found to be 25.1%.
On the same count and under the same terms, the value for `O=[N+]([O-])C(/N=N/c1ccc([N+](=O)[O-])cc1)=C1\NCCN1Cc1cnc(Cl)s1` was 12.1%; that for `O=[N+]([O-])C(/N=N/c1c(Cl)cccc1Cl)=C1\NCCN1Cc1ccc(Cl)nc1` was 6.5%.
For the compound `O=[N+]([O-])C(/N=N/c1ccc(F)cc1F)=C1\NCCN1Cc1ccc(Cl)nc1`, in test [1], the mortality at 500 µg/mL stood at 12.2%.
In the case of `CC(C)c1cccc(C(C)C)c1/N=N/C(=C1/NCCN1Cc1ccc(Cl)nc1)[N+](=O)[O-]`, the mortality at 125 µg/mL in test [2] was 100%. Also, in test [3], the LC50 came out at 13.8 µM. The mortality at 250 µg/mL in test [4] was 100%. The mortality at 500 µg/mL in test [1] turned out to be 100%.
With `COc1cccc(OC)c1/N=N/C(=C1/NCCN1Cc1cnc(Cl)s1)[N+](=O)[O-]`, the mortality at 125 µg/mL in test [2] was found to be 100%. Besides, in test [3], the median lethal concentration (LC50) is 14.6 µM. Also, in test [4], the mortality at 250 µg/mL amounted to 100%. Further, the mortality at 500 µg/mL in test [1] was determined as 100%.
In the case of `O=[N+]([O-])C(/N=N/c1ccccc1Cl)=C1\NCCN1Cc1ccc(Cl)nc1`, in test [1], the mortality at 500 µg/mL was 7.1%.
On the same count and under the same terms, the value for `Cc1ccccc1/N=N/C(=C1/NCCN1Cc1ccc(Cl)nc1)[N+](=O)[O-]` was 52.5%.
On to `CCc1cccc(CC)c1/N=N/C(=C1/NCCN1Cc1cnc(Cl)s1)[N+](=O)[O-]`, for which, in test [2], the mortality at 125 µg/mL turned out to be 100%. The LC50 in test [3] is 11.8 µM. For the same compound, the mortality at 250 µg/mL in test [4] came out at 100%. The mortality at 500 µg/mL in test [1] was 100%.
On to `CCc1cccc(CC)c1/N=N/C(=C1/NCCN1Cc1ccc(Cl)nc1)[N+](=O)[O-]`, for which the mortality at 125 µg/mL in test [2] was 100%. Also, in test [3], the 50% lethal concentration (LC50) was found to be 2.8 µM. Moreover, in test [4], the mortality at 250 µg/mL amounted to 100%. Also, the mortality at 500 µg/mL in test [1] is 100%.
`Cc1cccc(C)c1/N=N/C(=C1/NCCN1Cc1cnc(Cl)s1)[N+](=O)[O-]`: the mortality at 125 µg/mL in test [2] came to 100%. The LC50 in test [3] was 3.5 µM. The mortality at 250 µg/mL in test [4] came to 100%. Further, the mortality at 500 µg/mL in test [1] was 100%.
For `O=[N+]([O-])C(/N=N/c1c(Cl)cccc1Cl)=C1\NCCN1Cc1cnc(Cl)s1`, the mortality at 500 µg/mL in test [1] stood at 18.2%.
The same measure, in the same setting: under `O=[N+]([O-])C(/N=N/c1ccccc1[N+](=O)[O-])=C1\NCCN1Cc1ccc(Cl)nc1` stands 8.2%; under `O=[N+]([O-])C(/N=N/c1ccccc1)=C1\NCCN1Cc1ccc(Cl)nc1`, 31.2%; under `O=[N+]([O-])C(/N=N/c1ccc([N+](=O)[O-])cc1)=C1\NCCN1Cc1ccc(Cl)nc1`, 4.7%.
On the same count and under the same terms, under `Cc1cccc(/N=N/C(=C2/NCCN2Cc2cnc(Cl)s2)[N+](=O)[O-])c1C` stands 61.7%; under `Cc1cc(C(F)(C(F)(F)F)C(F)(F)F)cc(C)c1/N=N/C(=C1/NCCN1Cc1ccc(Cl)nc1)[N+](=O)[O-]`, 12.2%; under `Cc1ccc(/N=N/C(=C2/NCCN2Cc2ccc(Cl)nc2)[N+](=O)[O-])cc1`, 56.6%.
On to `Cc1cccc(C)c1/N=N/C(=C1/NCCN1Cc1ccc(Cl)nc1)[N+](=O)[O-]`, for which the mortality at 125 µg/mL in test [2] is 100%. Besides, in test [3], the LC50 is 4.26 µM. Moreover, in test [4], the mortality at 250 µg/mL was 100%. For the same compound, the mortality at 500 µg/mL in test [1] was determined as 100%.
`O=[N+]([O-])C(/N=N/c1ccc(Br)cc1)=C1\NCCN1Cc1ccc(Cl)nc1`: the mortality at 500 µg/mL in test [1] amounted to 58.3%.
Turning to `Cc1cc(C)c(/N=N/C(=C2/NCCN2Cc2cnc(Cl)s2)[N+](=O)[O-])c(C)c1`, the mortality at 125 µg/mL in test [2] amounted to 100%. Besides, the mortality at 250 µg/mL in test [4] is 100%. The mortality at 500 µg/mL in test [1] came to 100%.
As to `COc1ccccc1/N=N/C(=C1/NCCN1Cc1ccc(Cl)nc1)[N+](=O)[O-]`, the mortality at 125 µg/mL in test [2] stood at 35.5%. Further, the mortality at 250 µg/mL in test [4] stood at 76%. For the same compound, the mortality at 500 µg/mL in test [1] turned out to be 91%.
On to `Cc1ccc(/N=N/C(=C2/NCCN2Cc2ccc(Cl)nc2)[N+](=O)[O-])cc1C`, for which the mortality at 500 µg/mL in test [1] stood at 19.7%.
Same read-out and setting: the value for `Cc1cccc(/N=N/C(=C2/NCCN2Cc2ccc(Cl)nc2)[N+](=O)[O-])c1C` was 73.3%.
For the compound `O=[N+]([O-])/N=C1\NCCN1Cc1ccc(Cl)nc1` [IMIDACLOPRID], the mortality at 125 µg/mL in test [2] was found to be 100%. The LC50 in test [3] was 35 µM. Further, the mortality at 250 µg/mL in test [4] is 100%. Also, the mortality at 500 µg/mL in test [1] amounted to 100%.
As to `O=[N+]([O-])C(/N=N/c1ccc(F)c(Cl)c1)=C1\NCCN1Cc1ccc(Cl)nc1`, the mortality at 500 µg/mL in test [1] stood at 8.6%.
With `O=[N+]([O-])C(/N=N/c1ccc(F)cc1)=C1\NCCN1Cc1ccc(Cl)nc1`, in test [2], the mortality at 125 µg/mL was determined as 100%. Moreover, the LC50 in test [3] worked out at 37.2 µM. The mortality at 250 µg/mL in test [4] came to 100%. The mortality at 500 µg/mL in test [1] came to 100%.
Consider `COc1ccc(/N=N/C(=C2/NCCN2Cc2ccc(Cl)nc2)[N+](=O)[O-])cc1`, for which, in test [1], the mortality at 500 µg/mL came out at 47.5%.
Turning to `Cc1cc(C)c(/N=N/C(=C2/NCCN2Cc2ccc(Cl)nc2)[N+](=O)[O-])c(C)c1`, the mortality at 125 µg/mL in test [2] stood at 100%. In addition, the LC50 in test [3] is 4.99 µM. Besides, the mortality at 250 µg/mL in test [4] worked out at 100%. Besides, the mortality at 500 µg/mL in test [1] amounted to 100%.
As to `COc1ccc(/N=N/C(=C2/NCCN2Cc2cnc(Cl)s2)[N+](=O)[O-])cc1`, the mortality at 500 µg/mL in test [1] worked out at 11.8%.
As for `COc1cccc(OC)c1/N=N/C(=C1/NCCN1Cc1ccc(Cl)nc1)[N+](=O)[O-]`, the mortality at 125 µg/mL in test [2] came to 100%. Further, the LC50 in test [3] came to 9.9 µM. Further, the mortality at 250 µg/mL in test [4] amounted to 100%. Also, in test [1], the mortality at 500 µg/mL was 100%.
For `O=[N+]([O-])C(/N=N/c1ccccc1I)=C1\NCCN1Cc1ccc(Cl)nc1`, the mortality at 500 µg/mL in test [1] stood at 0%.
On the same count and under the same terms, the value for `O=[N+]([O-])C(/N=N/c1ccccc1F)=C1\NCCN1Cc1ccc(Cl)nc1` was 13%.
On to `CCc1cccc(C)c1/N=N/C(=C1/NCCN1Cc1ccc(Cl)nc1)[N+](=O)[O-]`, for which the mortality at 125 µg/mL in test [2] stood at 100%. Moreover, the LC50 in test [3] amounted to 3.74 µM. The mortality at 250 µg/mL in test [4] was 100%. Moreover, the mortality at 500 µg/mL in test [1] was 100%.

In general, mortality refers to the share of the test organisms that died. In general, LC50 refers to the concentration lethal to half of the exposed cells or organisms.

Source of the values: ChEMBL document CHEMBL3046033, “Design, synthesis, crystal structure analysis, and insecticidal evaluation of phenylazoneonicotinoids” (2011).
